Data taken from the RNAGym collection of RNA variant scans (doi:10.1126/science.aae0568).
Variants at the floor of the assay were thinned out.

B1: tRNA (parent)
chain: GUUCCGUUGGCGUAAUGGUAACGCGUCUCCCUCCUAAGGAGAAGACUGCGGGUUCGAGUCCCGUACGGAACG

Variants of: B1
Test: yeast fitness relative to wild type (ratio to wild type); higher = fitter; tRNA-Arg(CCU), competitive growth, 37 C, YPD
In short: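 The tRNA-Arg(CCU) gene variants were made by chemical synthesis with a 3% per-site mutation rate at 69 sites and inserted at the native genomic locus of Saccharomyces cerevisiae. After pooling, the strains were competed in YPD at 37°C for 24 hours in six parallel replicates. Gene amplicons from the start population and each end population were read by 100-nucleotide paired-end sequencing, and Darwinian fitness relative to wild type was taken from genotype frequency changes. Genotypes needed ≥ 100 starting reads, and estimates < 0.5 were set to 0.5.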
C4U C24A C62U A69U showed a yeast fitness of at most 0.5. Work on C4U A40U G68U yielded a yeast fitness of 0.708. Work on C4U C30A G50U yielded a yeast fitness of 0.715. C4U C24A A57G G68C gave a yeast fitness of at most 0.5. Variant C4U U8A G25C A43U C60G has a yeast fitness of at most 0.5. In the case of C4U G9A C61G, the yeast fitness is reported as 0.566. Work on C4U G10A yielded a yeast fitness of 0.644. C4U gave a yeast fitness of 0.989. With C4U C5A A36C A42G G52A the yeast fitness was 0.578. With C4U A36U G41C C55U U64C the yeast fitness was 0.587. For C4U G12A C31A A42U, the yeast fitness was at most 0.5. C4G U7A C22U showed a yeast fitness of at most 0.5. For C4U A14C C22U C34U, the yeast fitness was at most 0.5. C4U C34G showed a yeast fitness of 0.768. C4U C34U gave a yeast fitness of 0.737. In the case of C4U G12A U16A G51A U54A, the yeast fitness is reported as at most 0.5. In the case of C4U C30G A36U C55U, the yeast fitness is reported as at most 0.5. For C4U U16A C61U, the yeast fitness was 0.708. In the case of C4U C5G A37C, the yeast fitness is reported as at most 0.5. With C4U U53G the yeast fitness was 0.558. C4G G51C U64A gave a yeast fitness of at most 0.5. C4U G56A gave a yeast fitness of 0.934. Work on C4U G6A C46G yielded a yeast fitness of 0.623. Variant C4U C24G U26A U28G A65U has a yeast fitness of at most 0.5. Variant C4U C5G C31G G50C has a yeast fitness of at most 0.5. Work on C4U G6A U8G C31U G63A yielded a yeast fitness of at most 0.5. Variant C4U A37G has a yeast fitness of 0.875. For C4U A40G, the yeast fitness was 0.997. C4G U28G showed a yeast fitness of 0.696. With C4U C31G C55U the yeast fitness was 0.579. In the case of C4U G10C G48C C62A, the yeast fitness is reported as at most 0.5. Variant C4U A20G C29G U32A C62A has a yeast fitness of at most 0.5. Work on C4U C22G A57U G63C yielded a yeast fitness of at most 0.5. C4G G41A A43C showed a yeast fitness of at most 0.5. In the case of C4U C11G C29U, the yeast fitness is reported as at most 0.5. In the case of C4U C22G A36C C62G A70C, the yeast fitness is reported as at most 0.5. With C4U A36G G39A the yeast fitness was 0.679. Variant C4U A45G has a yeast fitness of 0.856. In the case of C4U A45C, the yeast fitness is reported as 0.939. C4U C5G C11U C29U U32A C33U G67U A70G showed a yeast fitness of at most 0.5. Variant C5A A14U C27U C49G A57G has a yeast fitness of at most 0.5. Work on C4G G51U yielded a yeast fitness of 0.654. For C4U A15U C30A A40G C66U A70G, the yeast fitness was at most 0.5. Variant C4U A21C C31A G56C has a yeast fitness of at most 0.5. For C4G U8C U59G, the yeast fitness was at most 0.5. With C4U C27A C31U A43U the yeast fitness was 0.57. C4U C22U A42C gave a yeast fitness of at most 0.5. In the case of C4U U7A G39C, the yeast fitness is reported as at most 0.5. For C4U U7G G56C C60G C66U, the yeast fitness was at most 0.5. With C4U G12A C62U the yeast fitness was 0.73. Variant C4U C11G C22G C62U has a yeast fitness of at most 0.5. Variant C4U A20U A40U G52A A69U has a yeast fitness of at most 0.5. C4U C30A U53C A70C gave a yeast fitness of at most 0.5. In the case of C4U A15C A65U A69U, the yeast fitness is reported as at most 0.5. Work on C5A A14U A21G G52A yielded a yeast fitness of 0.533. C4U G41A showed a yeast fitness of 1.02. In the case of C4U A15U C30A A40G C66U, the yeast fitness is reported as 0.6. Variant C4U U35C A45G C49G G56A A65C has a yeast fitness of at most 0.5. C4U U7A A37C gave a yeast fitness of at most 0.5. Work on C4G U16C A36U yielded a yeast fitness of at most 0.5. C4G U13G U16A showed a yeast fitness of at most 0.5. With C4G U13G U16C the yeast fitness was 0.566. C4U U54C gave a yeast fitness of 0.921. With C4U U8G A20G U47G A57G the yeast fitness was at most 0.5. C4U A15C C30G C49U A69C A70G showed a yeast fitness of at most 0.5. For C4U G50C G51C G56A, the yeast fitness was at most 0.5. C4U C60G G63A gave a yeast fitness of 0.706. In the case of C4U G44A A69C, the yeast fitness is reported as 0.568. C4U G17A U19G A21G A43G showed a yeast fitness of 0.554. In the case of C4U U19C A37U C62A, the yeast fitness is reported as at most 0.5. Variant C4U A14G A36C C46G C62U has a yeast fitness of at most 0.5. Work on C4U C24U U26C G68A yielded a yeast fitness of at most 0.5. C5A A14G C29G C55U A70U showed a yeast fitness of at most 0.5. In the case of C4G U8G C27G, the yeast fitness is reported as 0.567. For C4U G18A G23C C24G C46G U64G, the yeast fitness was at most 0.5. In the case of C4U A21G C46A U54C, the yeast fitness is reported as 0.791. Work on C4U A15U U28C A57G C61G yielded a yeast fitness of at most 0.5. C4U C27A C30U A37U C60G showed a yeast fitness of 0.639. With C4U U32A G50A G67A the yeast fitness was at most 0.5. C4U C29A C31G A42C A45U gave a yeast fitness of at most 0.5. C4U C66A showed a yeast fitness of 0.746. With C4G U7C C27A C66A A70U the yeast fitness was at most 0.5. Variant C4U C27A G51C has a yeast fitness of 0.562.
